In ChEMBL document CHEMBL4414599, “Selective Phenylimidazole-Based Inhibitors of the Mycobacterium tuberculosis Proteasome” (J Med Chem, 2019):

What was measured:
[1] = biological target: T1, Proteasome Macropain subunit MB1 (Homo sapiens, UniProt P28074); assay: Inhibition of human 20S proteasome beta-5c subunit using Suc-LLVY-AMC as substrate and measured every 30 secs for 30 mins by microtiter plate assay; conditions: for inhibition (INH): human, 0.5 h
T1 sequence (P28074 whole entry): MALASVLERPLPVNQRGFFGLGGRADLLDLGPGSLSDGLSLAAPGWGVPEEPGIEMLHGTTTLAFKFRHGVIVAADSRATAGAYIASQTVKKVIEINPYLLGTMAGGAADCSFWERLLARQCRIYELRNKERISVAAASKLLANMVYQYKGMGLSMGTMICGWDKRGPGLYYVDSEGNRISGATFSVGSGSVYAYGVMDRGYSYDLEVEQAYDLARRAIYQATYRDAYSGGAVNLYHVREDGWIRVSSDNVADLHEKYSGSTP
Summary of the method: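 Human constitutive 20S, purchased, 0.8 nM in the enzyme solution. Buffer: 20 mM HEPES pH 7.5, 0.5 mM EDTA, 0.1 mg/mL BSA, 0.02% SDS. Suc-LLVY-AMC at 25 µM final, 25 °C, three-fold inhibitor dilutions. Fluorescence 340/460 nm read every 30 s for 30 min. IC50 from a log-concentration rate fit against negative and positive controls; triplicate, at least three independent experiments.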

[2] = Solubility of the compound; type: physicochemical
[3] = biological target: T2, Proteasome subunit beta type-8 (Homo sapiens, UniProt P28062); assay: Inhibition of human 20S proteasome subunit beta-5i using Ac-ANW-AMC as substrate and measured every 30 secs for 30 mins by microtiter plate assay; conditions: for inhibition (INH): human, 0.5 h
T2 sequence (P28062 whole entry): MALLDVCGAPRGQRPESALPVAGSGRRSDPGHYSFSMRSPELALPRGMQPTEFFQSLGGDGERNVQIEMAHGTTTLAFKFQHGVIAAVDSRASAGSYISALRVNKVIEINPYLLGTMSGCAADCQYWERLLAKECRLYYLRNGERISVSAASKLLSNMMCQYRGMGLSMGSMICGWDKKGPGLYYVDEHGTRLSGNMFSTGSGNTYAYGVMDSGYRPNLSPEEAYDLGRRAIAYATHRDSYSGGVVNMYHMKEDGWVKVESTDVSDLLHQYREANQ
Summary of the method: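 Human immunoproteasome (i-20S) run in HEPES pH 7.5 buffer with EDTA and BSA, substrate Ac-ANW-AMC at 15 µM, 25 °C. Inhibitor given as a three-fold dilution series, DMSO under 0.5% final. Fluorescence 340/460 nm followed every 30 s for 30 min. IC50 fitted from rates against log inhibitor concentration; triplicate, at least three independent experiments.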

| Structure (SMILES) | IC50 [1] [µM] | inhibition (INH) [1] | solubility [2] | IC50 [3] [µM] | inhibition (INH) [3] |
| --- | --- | --- | --- | --- | --- |
| Cc1cc(C(=O)N[C@@H](CC(=O)N2CCCC[C@@H]2C)C(=O)N[C@@H](C)C(=O)NCc2ccc(F)cc2F)no1 | 1.41 | Dose-dependent effect | Soluble | 0.026 | Dose-dependent effect |
| COc1ccccc1CNC(=O)[C@H](C)NC(=O)[C@H](CC(=O)N1CCC[C@@H]1c1ccccc1)NC(=O)c1cc(C)on1 | > 100 | Dose-dependent effect | – | > 100 | Dose-dependent effect |
| Cc1cc(C(=O)N[C@@H](CC(=O)N2CCC[C@@H]2c2ccccc2)C(=O)N[C@@H](C)C(=O)NCc2c(F)cccc2F)no1 | > 100 | Dose-dependent effect | – | 20.1 | Dose-dependent effect |
| Cc1cc(C(=O)N[C@@H](CC(=O)N2CCC[C@@H]2c2ccccc2)C(=O)N[C@@H](C)C(=O)NCc2ccc(F)cc2F)no1 | > 100 | Dose-dependent effect | – | 7.89 | Dose-dependent effect |
| Cc1cc(C(=O)N[C@@H](CC(=O)N2CCC[C@@H]2c2ccccc2)C(=O)N[C@@H](C)c2ncc(-c3ccccc3F)[nH]2)no1 | > 100 | – | – | > 100 | – |
| Cc1cc(C(=O)N[C@@H](CC(=O)N2CCC[C@@H]2c2ccccc2)C(=O)N[C@@H](C)c2ncc(-c3ccccc3)[nH]2)no1 | > 100 | – | – | > 100 | – |
| Cc1cc(C(=O)N[C@@H](CC(=O)N2CCC[C@@H]2c2ccccc2)C(=O)N[C@@H](C)c2ncc(-c3ccc(F)cc3F)[nH]2)no1 | > 100 | – | – | > 100 | – |
